Assay results gathered from unrelated publications.
Protocols differ between the studies behind these lines.
Target: Dual specificity protein kinase CLK1 (CLK1, Homo sapiens, UniProt P49759)

O=C1NC(=O)c2cc(Nc3ccc(F)cc3)c(Nc3ccc(F)cc3)cc21  remaining signal (cell-free assay; 0.5 µM): 102%
O=C(N1CCS(=O)(=O)CC1)N1C[C@H](c2ccc(OC(F)(F)F)cc2)C[C@H](c2nc(C3CC3)no2)C1  remaining binding (cell-free assay; competition with immobilised ligand; 1 µM): 98%
CC/C(=N\NC(=O)NCc1cccc(O)c1)c1ccc(O)c(C)c1O  inhibition (enzyme activity; inhibitor; 0.1 µM): 0.7%
COc1cc2ncnc(Nc3ccc(Oc4ccccc4)c(C)c3C)c2cc1OC  inhibition (enzyme activity; inhibitor; 1 µM): 3%
CC(C)(C)c1nc2c(s1)c1nc(N)ncc1c1ccc(NS(=O)(=O)c3c(F)cccc3F)c(F)c12  remaining activity (enzyme activity; inhibitor; radiometric; 1 µM): 91%
CCN(CC)CCNC(=O)c1c(C)[nH]c(/C=C2\C(=O)Nc3ccc(F)cc32)c1C  remaining signal (cell-free assay; 0.5 µM): 23.3%
Nc1ncnc2occ(-c3ccc(NC(=O)Nc4cc(C(F)(F)F)ccc4F)cc3)c12  remaining signal (cell-free assay; inhibitor; 20 µM): 0.65%
O=C(NCc1ncc(C(F)(F)F)cc1Cl)c1ccc2c(c1)C1(CCS(=O)(=O)CC1)[C@H](C1CC1)N2S(=O)(=O)c1ccc(F)cc1  remaining binding (cell-free assay; competition with immobilised ligand; 1 µM): 100%
Cc1sc(C(=O)NC2COC2)cc1-n1cc(NC(=O)Nc2c(F)cccc2Cl)cn1  remaining activity (enzyme activity; inhibitor; 10 µM): 98.4%
CC(C)(O)[C@H]1CC[C@H](Nc2ccc3ncc(-c4cccc(C(F)(F)F)c4)n3n2)CC1  remaining activity (enzyme activity; inhibitor; 1 µM): 8.45%
Cc1ccc(C(=O)Nc2ccc(CN3CCN(C)CC3)c(C(F)(F)F)c2)cc1C#Cc1cnc2cccnn12  remaining activity (enzyme activity; inhibitor; 23.5 nM): 38%
Cc1cc(-n2nc(Cc3cc(F)cc(C(F)(F)F)c3)nc2C)ccc1C(N)=O  remaining binding (cell-free assay; competition with immobilised ligand; 1 µM): 86%
COc1cc2nccc(Oc3ccc(NC(=O)Nc4ccc(F)cc4F)c(F)c3)c2cc1OC  ΔTm (thermal stability; DSF; 10 µM): 5 to 10 °C
Cc1ccc(NC(=O)c2ccc(C)c(C(F)(F)F)c2)cc1C#Cc1nn(C2CCC(O)CC2)c2ncnc(N)c12 (stereo not shown)  remaining signal (cell-free assay; 10 µM): 64%
O=C(NC[C@@H]1[C@H]2CN(C(=O)OCc3cc(C(F)(F)F)cc(C(F)(F)F)c3)C[C@@H]12)c1ccc2[nH]nnc2c1  remaining binding (cell-free assay; competition with immobilised ligand; 1 µM): 87%
Oc1cccc(-c2nc(N3CCOCC3)c3oc4ncccc4c3n2)c1  remaining signal (cell-free assay; 0.5 µM): 85.2%
CNCc1ccccc1-c1csc([C@H](C)Nc2nc(C)nc3cc(OC)c(OC)cc23)c1  remaining binding (cell-free assay; competition with immobilised ligand; 1 µM): 95%
Cn1cncc1C1=CN(c2ncnc3[nH]cnc23)CCS1  inhibition (enzyme activity; inhibitor; radiometric; 2 µM): 97.3%
O=C(O)c1cc(-c2ccc(C3CCNCC3)cc2)c2ccc(-c3ccc(C(F)(F)F)cc3)cc2c1  remaining binding (cell-free assay; competition with immobilised ligand; 1 µM): 100%
COc1cc(-c2cc(-c3ccc(N4CCNCC4)cc3)cnc2C)cc(OC)c1OC  inhibition (enzyme activity; inhibitor; 0.1 µM): 1%
CCc1ccccc1C(=O)Nc1n[nH]c2c(C)c(F)c(C3C(C#N)=C(C)N(C)C(C)=C3C#N)cc12  remaining binding (cell-free assay; competition with immobilised ligand; 1 µM): 84%
N#CCCc1ccc2c(c1)-c1[nH]c3ccc([N+](=O)[O-])cc3c1CC(=O)N2  remaining signal (cell-free assay; 0.5 µM): 99.6%
